Laboratory results from ChEMBL document CHEMBL4689842, “EUbOPEN Chemogenomics Library wave 1” (2021).

Tested on: HEK-293T
Test: Multiplex assay against HEK293T;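 for Population Tubulin-Different-Phenotype (%): share of the cells with healthy nuclei that show this phenotype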
Type: toxicity, cell-based
Conditions: human
Method in brief: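 At seeding, live cells were stained with Hoechst33342, BioTracker Green Microtubule Cytoskeleton Dye, MitoTracker Red and Annexin V Alexa Fluor 680. After compound addition they were imaged on a CQ1 microscope at 37°C and 5% CO2, and CellPathfinder machine-learning gating sorted them into Hoechst high-intensity objects or normal cells, with normal cells further split into healthy, pyknosed or fragmented nuclei and pyknosed cells into mitotic or apoptotic. Tubulin, mitochondrial-mass and membrane-permeability phenotypes are given as per cents of cells with healthy nuclei.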

[1] = 24 h, 1 µM, compound concentration 1 uM, replicate 2
[2] = 24 h, 10 µM, compound concentration 10 uM, replicate 1
[3] = 24 h, 10 µM, compound concentration 10 uM, replicate 2
[4] = 48 h, 1 µM, compound concentration 1 uM, replicate 1
[5] = 48 h, 1 µM, compound concentration 1 uM, replicate 2
[6] = 48 h, 10 µM, compound concentration 10 uM, replicate 1
[7] = 48 h, 10 µM, compound concentration 10 uM, replicate 2

`CC(C)N1CCC(C)(C)c2cc(C#Cc3ccc(C(=O)O)cc3)ccc21` was tested, and the “Population Mitochondria Different-Phenotype (%)” value [1] was 4%, the “Population Mitotic Cells (%)” value [1] was 85% and the “Population Normal (%)” value [1] was 95%. The “Population Pyknosed Nuclei (%)” value [1] was 35%, the “Population Tubulin-Different-Phenotype (%)” value [1] was 10% and the “Total Cell Count” value [1] was 168. For the same compound, the “Population Apoptotic (%)” value [2] was 37%, the “Population Fragmented Nuclei (%)” value [2] was 56% and the “Population Healthy Nuclei (%)” value [2] was 40%. The “Population Hoechst High Intensity Objects (%)” value [2] was 62%, the “Population Membrane Permeable-Phenotype (%)” value [2] was 6% and the “Population Mitochondria Different-Phenotype (%)” value [2] was 37%. The “Population Mitotic Cells (%)” value [2] was 62%, the “Population Normal (%)” value [2] was 37% and the “Population Pyknosed Nuclei (%)” value [2] was 4%. The “Population Tubulin-Different-Phenotype (%)” value [2] was 21%, the “Total Cell Count” value [2] was 530 and the “Population Apoptotic (%)” value [3] was 0%. For the same compound, the “Population Fragmented Nuclei (%)” value [3] was 29%, the “Population Healthy Nuclei (%)” value [3] was 67% and the “Population Hoechst High Intensity Objects (%)” value [3] was 46%. The “Population Membrane Permeable-Phenotype (%)” value [3] was 3%, the “Population Mitochondria Different-Phenotype (%)” value [3] was 6% and the “Population Mitotic Cells (%)” value [3] was 100%. The “Population Normal (%)” value [3] was 53%, the “Population Pyknosed Nuclei (%)” value [3] was 3% and the “Population Tubulin-Different-Phenotype (%)” value [3] was 9%. The “Total Cell Count” value [3] was 448, the “Population Apoptotic (%)” value [4] was 43% and the “Population Fragmented Nuclei (%)” value [4] was 15%. The “Population Healthy Nuclei (%)” value [4] was 56%, the “Population Hoechst High Intensity Objects (%)” value [4] was 17% and the “Population Membrane Permeable-Phenotype (%)” value [4] was 6%. For the same compound, the “Population Mitochondria Different-Phenotype (%)” value [4] was 29%, the “Population Mitotic Cells (%)” value [4] was 56% and the “Population Normal (%)” value [4] was 82%. For the same compound, the “Population Pyknosed Nuclei (%)” value [4] was 28%, the “Population Tubulin-Different-Phenotype (%)” value [4] was 27% and the “Total Cell Count” value [4] was 389. For the same compound, the “Population Apoptotic (%)” value [5] was 11%, the “Population Fragmented Nuclei (%)” value [5] was 9% and the “Population Healthy Nuclei (%)” value [5] was 80%. For the same compound, the “Population Hoechst High Intensity Objects (%)” value [5] was 2%, the “Population Membrane Permeable-Phenotype (%)” value [5] was 5% and the “Population Mitochondria Different-Phenotype (%)” value [5] was 2%. For the same compound, the “Population Mitotic Cells (%)” value [5] was 88%, the “Population Normal (%)” value [5] was 97% and the “Population Pyknosed Nuclei (%)” value [5] was 10%. For the same compound, the “Population Tubulin-Different-Phenotype (%)” value [5] was 9%, the “Total Cell Count” value [5] was 358 and the “Population Apoptotic (%)” value [6] was 37%. The “Population Fragmented Nuclei (%)” value [6] was 57%, the “Population Healthy Nuclei (%)” value [6] was 38% and the “Population Hoechst High Intensity Objects (%)” value [6] was 66%. The “Population Membrane Permeable-Phenotype (%)” value [6] was 7%, the “Population Mitochondria Different-Phenotype (%)” value [6] was 12% and the “Population Mitotic Cells (%)” value [6] was 62%. For the same compound, the “Population Normal (%)” value [6] was 33%, the “Population Pyknosed Nuclei (%)” value [6] was 3% and the “Population Tubulin-Different-Phenotype (%)” value [6] was 3%. The “Total Cell Count” value [6] was 624, the “Population Apoptotic (%)” value [7] was 0% and the “Population Fragmented Nuclei (%)” value [7] was 23%. The “Population Healthy Nuclei (%)” value [7] was 73%, the “Population Hoechst High Intensity Objects (%)” value [7] was 52% and the “Population Membrane Permeable-Phenotype (%)” value [7] was 4%. The “Population Mitochondria Different-Phenotype (%)” value [7] was 1%, the “Population Mitotic Cells (%)” value [7] was 100% and the “Population Normal (%)” value [7] was 47%. For the same compound, the “Population Pyknosed Nuclei (%)” value [7] was 2%, the “Population Tubulin-Different-Phenotype (%)” value [7] was 5% and the “Total Cell Count” value [7] was 571.
